Data published in ChEMBL document CHEMBL1155210, “The discovery of tertiary-amine LXR agonists with potent cholesterol efflux activity in macrophages” (Bioorg Med Chem Lett, 2009).

Experiments:
RAW264.7 [1] = assay: Induction of [3H]cholesterol efflux in mouse RAW264.7 cells loaded with acetylated-LDL after 24 hrs relative to 2-(3-(3-((2-chloro-3-(trifluoromethyl)benzyl)(2,2-diphenylethyl)amino)propoxy)phenyl)acetic acid; type: functional
Procedure, shortened: (§1)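 Mouse RAW 264.7 macrophages were grown overnight, then loaded for 24 h with acetylated LDL (final 50 µg/mL) plus 3H-cholesterol (5 µCi/mL). Cells were washed and held 24 h in serum-free, phenol red-free medium with 1% fatty acid-free BSA and compound in DMSO. Efflux then ran 24 h into medium with 0.1% BSA, 5 µg/mL apoA-I and fresh compound. Filtered medium and NaOH cell lysate were counted by scintillation.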

Macrophage [2] = assay: Increase in ABCA1 gene expression in human primary macrophages at 30 nM relative to control; type: functional
Macrophage [3] = assay: Increase in ABCA1 gene expression in human primary macrophages at 100 nM relative to control; type: functional
Macrophage [4] = assay: Increase in ABCG1 gene expression in human primary macrophages at 30 nM relative to control; type: functional
Macrophage [5] = assay: Increase in ABCG1 gene expression in human primary macrophages at 100 nM relative to control; type: functional
Macrophage [6] = assay: Increase in SREBP1 gene expression in human primary macrophages at 100 nM relative to control; type: functional
Macrophage [7] = assay: Increase in ABCA1 gene expression in human primary macrophages; type: functional, cell-based
Macrophage [8] = assay: Increase in ABCG1 gene expression in human primary macrophages; type: functional, cell-based
[9] = target: T1, Oxysterols receptor LXR-alpha (Homo sapiens, UniProt Q13133); assay: Agonist activity at human LXRalpha assessed as association of SRC1 to LXRalpha ligand binding domain by FRET based cell-free ligand sensing assay
T1 sequence (Q13133 whole entry): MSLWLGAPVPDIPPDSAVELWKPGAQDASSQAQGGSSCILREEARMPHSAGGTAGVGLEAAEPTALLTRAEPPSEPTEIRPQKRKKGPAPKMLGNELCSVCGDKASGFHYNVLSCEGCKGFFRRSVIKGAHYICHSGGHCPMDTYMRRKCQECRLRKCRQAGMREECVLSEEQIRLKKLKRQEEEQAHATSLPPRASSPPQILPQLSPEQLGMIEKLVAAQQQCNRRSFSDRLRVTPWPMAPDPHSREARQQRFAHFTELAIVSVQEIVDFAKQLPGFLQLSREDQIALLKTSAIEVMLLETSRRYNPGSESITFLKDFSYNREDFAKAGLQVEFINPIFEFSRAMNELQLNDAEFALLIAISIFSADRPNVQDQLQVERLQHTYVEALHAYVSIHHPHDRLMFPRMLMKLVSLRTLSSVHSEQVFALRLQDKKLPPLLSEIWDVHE
Procedure, shortened: (§2)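 Cell-free FRET ligand-sensing assay measuring ligand-dependent recruitment of a 24-amino-acid steroid receptor coactivator 1 (SRC1) fragment to the LXR ligand-binding domain. Percent efficacy is expressed against the maximal agonist response of the reference agonist. Values are means of at least two experiments, standard deviation ≤10%.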

[10] = target: T2, Oxysterols receptor LXR-alpha (Homo sapiens) (UniProt Q13133); assay: Agonist activity at human LXRalpha assessed as association of SRC1 to LXRalpha ligand binding domain by FRET based cell-free ligand sensing assay relative 2-(3-(3-((2-chloro-3-(trifluoromethyl)benzyl)(2,2-diphenylethyl)amino)propoxy)phenyl)acetic acid; procedure, shortened: as §2
T2 sequence (whole entry): T1 sequence (Q13133 whole entry)

[11] = target: T3, Oxysterols receptor LXR-beta (Homo sapiens, UniProt P55055); assay: Agonist activity at human LXRbeta assessed as association of SRC1 to LXRbeta ligand binding domain by FRET based cell-free ligand sensing assay; procedure, shortened: as §2
T3 sequence (P55055 whole entry): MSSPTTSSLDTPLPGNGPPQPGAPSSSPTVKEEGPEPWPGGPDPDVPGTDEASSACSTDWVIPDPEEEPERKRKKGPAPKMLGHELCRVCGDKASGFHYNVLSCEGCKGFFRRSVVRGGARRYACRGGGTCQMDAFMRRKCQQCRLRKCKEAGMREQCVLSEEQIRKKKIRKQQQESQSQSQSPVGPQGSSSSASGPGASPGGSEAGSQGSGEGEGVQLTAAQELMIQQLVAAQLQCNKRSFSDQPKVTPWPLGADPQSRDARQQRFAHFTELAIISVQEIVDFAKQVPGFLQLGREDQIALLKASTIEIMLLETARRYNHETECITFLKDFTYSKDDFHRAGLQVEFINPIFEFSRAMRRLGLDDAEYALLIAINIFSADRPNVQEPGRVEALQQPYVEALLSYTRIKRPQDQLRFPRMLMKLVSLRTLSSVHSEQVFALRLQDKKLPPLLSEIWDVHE

RAW264.7 [12] = assay: Induction of [3H]cholesterol efflux in mouse RAW264.7 cells loaded with acetylated-LDL after 24 hrs; type: functional, cell-based; procedure, shortened: as §1
[13] = target: Oxysterols receptor LXR-beta (Homo sapiens) (UniProt P55055); assay: Agonist activity at human LXRbeta assessed as association of SRC1 to LXRbeta ligand binding domain by FRET based cell-free ligand sensing assay relative to 2-(3-(3-((2-chloro-3-(trifluoromethyl)benzyl)(2,2-diphenylethyl)amino)propoxy)phenyl)acetic acid; set-up: concentration or dose not given beside the values
[14] = target: T4, Nuclear receptor subfamily 1 group I member 2 (Homo sapiens, UniProt O75469); assay: Binding affinity to PXR by scintillation proximity binding assay
T4 sequence (O75469 whole entry): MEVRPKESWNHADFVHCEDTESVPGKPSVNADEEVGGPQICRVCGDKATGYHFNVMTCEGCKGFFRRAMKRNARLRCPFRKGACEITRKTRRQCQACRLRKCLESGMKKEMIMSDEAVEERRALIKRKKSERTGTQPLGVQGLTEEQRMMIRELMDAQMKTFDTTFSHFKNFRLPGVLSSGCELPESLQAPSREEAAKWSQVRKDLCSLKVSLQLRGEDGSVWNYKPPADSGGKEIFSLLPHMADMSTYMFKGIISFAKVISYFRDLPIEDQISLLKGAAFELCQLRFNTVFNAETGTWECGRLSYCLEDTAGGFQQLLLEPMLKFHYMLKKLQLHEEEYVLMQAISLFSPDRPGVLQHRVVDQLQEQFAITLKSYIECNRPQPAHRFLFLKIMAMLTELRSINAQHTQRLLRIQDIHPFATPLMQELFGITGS

[15] = Plasma clearance in Sprague-Dawley rat at 2.6 mg/kg, iv; type: ADME, organism-based; set-up: dose 2.6 mg/kg, route intravenous
[16] = Volume of distribution at steady state in Sprague-Dawley rat at 2.6 mg/kg, iv; type: ADME, organism-based; set-up: dose 2.6 mg/kg, route intravenous; conditions: in vivo, read-out: Vdss
[17] = Half life in Sprague-Dawley rat at 2.6 mg/kg, iv; type: ADME, organism-based; set-up: dose 2.6 mg/kg, route intravenous; conditions: in vivo
[18] = Cmax in Sprague-Dawley rat at 2.6 mg/kg, iv; type: ADME, organism-based; set-up: dose 2.6 mg/kg, route intravenous; conditions: in vivo
[19] = Half life in Sprague-Dawley rat at 4.5 mg/kg, po; type: ADME, organism-based; set-up: dose 4.5 mg/kg, route oral; conditions: in vivo
Procedure, shortened: (§3)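 Pharmacokinetics were measured after an intravenous dose of 2.6 mg/kg and an oral dose of 4.5 mg/kg. Oral half-life and oral bioavailability (F%) are reported as mean ± deviation.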

[20] = Oral bioavailability in Sprague-Dawley rat at 4.5 mg/kg; type: ADME, organism-based; conditions: in vivo; procedure, shortened: as §3

| EC50 [9] [nM] | Activity [10] [%] | EC50 [11] [nM] | EC50 (RAW264.7 [12]) [nM] | Activity [13] [%] | Ki [14] [nM] | clearance [15] [mL/min/kg] | Vd [16] [L/kg] | half-life [17] [h] | Cmax [18] [ng/mL] | half-life [19] [h] | bioavailability [20] [%] | Compound | fold change (FC) (RAW264.7 [1]) | fold change (FC) (Macrophage [2]) | fold change (FC) (Macrophage [3]) | fold change (FC) (Macrophage [4]) | fold change (FC) (Macrophage [5]) | fold change (FC) (Macrophage [6]) | Activity (Macrophage [7]) | Activity (Macrophage [8]) |
| --- | --- | --- | --- | --- | --- | --- | --- | --- | --- | --- | --- | --- | --- | --- | --- | --- | --- | --- | --- | --- |
| 56 | 100 | 26 | 18 | 100 |  |  |  |  |  |  |  | O=C(O)C1CCCc2c(OCCCN(Cc3cccc(C(F)(F)F)c3Cl)CC(c3ccccc3)c3ccccc3)cccc21 (racemic) | 2 | 1.4 | 2.6 | 2 | 3.6 | 2.6 | Dose-dependent effect | Dose-dependent effect |
| 305 | 20 | 145 |  | 26 |  |  |  |  |  |  |  | O=C(O)Cc1ccc2oc(CCN(Cc3cccc(C(F)(F)F)c3Cl)CC(c3ccccc3)c3ccccc3)cc2c1 |  |  |  |  |  |  |  |  |
| 280 | 67 | 86 | 76 | 70 |  |  |  |  |  |  |  | C[C@@H](COc1cccc(CC(=O)O)c1)CN(Cc1cccc(C(F)(F)F)c1Cl)CC(c1ccccc1)c1ccccc1 |  |  |  |  |  |  |  |  |
| 43 | 100 | 15 | 7 | 95 |  |  |  |  |  |  |  | CC(C)(C(=O)O)c1cccc(OCCCN(Cc2cccc(C(F)(F)F)c2Cl)CC(c2ccccc2)c2ccccc2)c1 | 2 | 3 | 4 | 7.5 | 11.2 | 5.8 | Dose-dependent effect | Dose-dependent effect |
| 331 | 53 | 63 |  | 75 |  |  |  |  |  |  |  | O=C(O)Cc1ccc2cc(CCN(Cc3cccc(C(F)(F)F)c3Cl)CC(c3ccccc3)c3ccccc3)oc2c1 |  |  |  |  |  |  |  |  |
| 211 | 91 | 87 | 54 | 80 |  |  |  |  |  |  |  | C[C@@H](CCOc1cccc(CC(=O)O)c1)N(Cc1cccc(C(F)(F)F)c1Cl)CC(c1ccccc1)c1ccccc1 |  |  |  |  |  |  |  |  |
| 74 | 100 | 25 | 17 | 89 | > 10000 | 23.7 | 1.9 | 1.82 | 2130 | 2.4 | 71 | C[C@H](CCOc1cccc(CC(=O)O)c1)N(Cc1cccc(C(F)(F)F)c1Cl)CC(c1ccccc1)c1ccccc1 [ABEQUOLIXRON] | 2 | 3.6 | 6.3 | 4.2 | 8 | 5.5 | Dose-dependent effect | Dose-dependent effect |
| 9 | 100 | 11 | < 3 | 100 |  |  |  |  |  |  |  | C[C@H](CCOc1cccc(C(C)(C)C(=O)O)c1)N(Cc1cccc(C(F)(F)F)c1Cl)CC(c1ccccc1)c1ccccc1 | 2 |  |  |  |  |  |  |  |
| 365 | 39 | 145 |  | 59 |  |  |  |  |  |  |  | C[C@@H](CCN(Cc1cccc(C(F)(F)F)c1Cl)CC(c1ccccc1)c1ccccc1)Oc1cccc(CC(=O)O)c1 |  |  |  |  |  |  |  |  |
| 200 | 78 | 41 | 34 | 76 | > 10000 |  |  |  |  |  |  | C[C@H](CCN(Cc1cccc(C(F)(F)F)c1Cl)CC(c1ccccc1)c1ccccc1)Oc1cccc(CC(=O)O)c1 |  |  |  |  |  |  |  |  |
| 46 | 100 | 15 | 15 | 90 |  |  |  |  |  |  |  | CC(C(=O)O)c1cccc(OCCCN(Cc2cccc(C(F)(F)F)c2Cl)CC(c2ccccc2)c2ccccc2)c1 (stereo not given) | 2 |  |  |  |  |  |  |  |
| 380 | 69 | 174 |  | 68 |  |  |  |  |  |  |  | CCC(CC)(C(=O)O)c1cccc(OCCCN(Cc2cccc(C(F)(F)F)c2Cl)CC(c2ccccc2)c2ccccc2)c1 |  |  |  |  |  |  |  |  |

| Compound | EC50 [9] [nM] | Activity [10] [%] | EC50 [11] [nM] | EC50 (RAW264.7 [12]) [nM] | Activity [13] [%] | Ki [14] [nM] | clearance [15] [mL/min/kg] | Vd [16] [L/kg] | half-life [17] [h] | Cmax [18] [ng/mL] | half-life [19] [h] | bioavailability [20] [%] | fold change (FC) (RAW264.7 [1]) | fold change (FC) (Macrophage [2]) | fold change (FC) (Macrophage [3]) | fold change (FC) (Macrophage [4]) | fold change (FC) (Macrophage [5]) | fold change (FC) (Macrophage [6]) | Activity (Macrophage [7]) | Activity (Macrophage [8]) |
| --- | --- | --- | --- | --- | --- | --- | --- | --- | --- | --- | --- | --- | --- | --- | --- | --- | --- | --- | --- | --- |
| O=C(O)Cc1cccc(OCCCN(Cc2cccc(C(F)(F)F)c2Cl)CC(c2ccccc2)c2ccccc2)c1 | 200 |  |  | 29 |  | 2000 |  |  |  |  |  |  |  | 2 | 3.1 | 3.2 | 5.4 | 4.1 | Dose-dependent effect | Dose-dependent effect |
